Measured values: ChEMBL document CHEMBL3813692, “Discovery of a Fluorinated Enigmol Analog with Enhanced in Vivo Pharmacokinetic and Anti-Tumor Properties” (ACS Med Chem Lett, 2016)
Calls of active or inactive are those of the source. The calls are words filed in the database; no cut-off is given here.

Columns and labels:
[1] = Lipophilicity, log P of the compound; type: physicochemical; conditions: octanol/water
[2] = tested on: PC-3; test: Antitumor activity against human PC3 cells xenografted in athymic NCr-nu/nu mouse assessed as tumor growth inhibition at 10 mg/kg, qd administered via oral gavage measured every 2 to 3 days; type: functional, organism-based
Method in brief: (§1)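 Nude mice with palpable subcutaneous PC-3 tumors (n = 9–11 per group) were dosed once daily by oral gavage. Study 1 used 3 or 10 mg/kg in 95:5 olive oil/EtOH vehicle; study 2 used 10 or 30 mg/kg in 95:5 PEG400/Tween80 vehicle. Tumor volume and body weight were measured periodically. Tumor growth was analysed by a repeated-measures linear mixed model with autoregressive covariance; weight change by one-way ANOVA with Sidak's test.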

[3] = Cytotoxicity against human PC3 cells assessed as reduction in cell viability after 24 hrs by WST-1 assay; type: functional, cell-based; conditions: PC-3, 24 h
Method in brief: (§2)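 Cells were exposed to compound for 24 h (n = 3–4), and viability was read as mitochondrial activity by WST-1. IC50 and IC90 were derived from concentration–response curves and reported as mean ± SEM.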

[4] = Drug uptake in pre-cannulated Sprague-Dawley rat RBC at 10 mg/kg administered via oral gavage after 24 hrs by LC-MS/MS analysis; type: ADME, organism-based, Erythrocyte; conditions: red blood cells, read-out: Drug uptake
Method in brief: (§3)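 After one 10 mg/kg oral gavage to SD rats (n = 4 per group), red blood cells, brain, lung, liver, kidney and prostate were harvested at 24 h. Drug levels were quantified by LC-MS/MS.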

[5] = Cmax in pre-cannulated Sprague-Dawley rat at 10 mg/kg administered via oral gavage after 0.5 to 24 hrs by LC-MS/MS analysis; type: ADME, organism-based; design: dose 10 mg/kg, route oral; conditions: in vivo
Method in brief: (§4)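 A single 10 mg/kg oral gavage was given to SD rats (n = 4 per group). Vehicle was 90:10 olive oil/EtOH or 95:5 PEG400/Tween80, depending on the analog. Plasma was collected periodically and drug was measured by LC-MS/MS; data are mean ± SEM.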

[6] = Tmax in pre-cannulated Sprague-Dawley rat at 10 mg/kg administered via oral gavage after 0.5 to 24 hrs by LC-MS/MS analysis; type: ADME, organism-based; conditions: in vivo; method in brief: as §4
[7] = Clearance in pre-cannulated Sprague-Dawley rat at 2 mg/kg, iv after […] to 8 hrs by LC-MS/MS analysis; type: ADME, organism-based; conditions: in vivo
Method in brief: (§5)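 SD rats (n = 3–4 per group) received a single 2 mg/kg i.v. injection in PEG400/EtOH/Tween80/H2O (40:10:3:47). Plasma was sampled periodically and drug was quantified by LC-MS/MS. t1/2, Cl, Cmax and AUC were reported as mean ± SEM.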

[8] = Drug uptake in tumor of human PC3 cells xenografted in athymic NCr-nu/nu mouse at 3 mg/kg, qd administered via oral gavage measured 24 hrs post last dose by LC-MS/MS analysis; type: ADME, organism-based, Neoplasm, PC-3; conditions: read-out: Drug uptake
Method in brief: (§6)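 Tumors were harvested at the end of daily oral-gavage xenograft studies in nude mice bearing PC-3 tumors (3, 10 or 30 mg/kg). Drug accumulation in tumor was measured by LC-MS/MS and reported as mean ± SEM.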

[9] = Oral bioavailability in pre-cannulated Sprague-Dawley rat at 10 mg/kg administered via gavage after 0.5 to 24 hrs by LC-MS/MS analysis; type: ADME, organism-based; conditions: in vivo
[10] = Tmax in pre-cannulated Sprague-Dawley rat at 2 mg/kg, iv after […] to 8 hrs by LC-MS/MS analysis; type: ADME, organism-based; conditions: in vivo; method in brief: as §5
[11] = Octanol-buffer partition co-efficient, log D of the compound at 100 uM at pH 7.4 by shake-flask method; type: physicochemical
[12] = tested on: Mus musculus; test: Toxicity in athymic NCr-nu/nu mouse xenografted with human PC3 cells assessed as change in body weight at 3 mg/kg administered via oral gavage measured every 2 to 3 days; type: organism-based, PC-3; conditions: in vivo; method in brief: as §1
[13] = Terminal half-life in pre-cannulated Sprague-Dawley rat at 10 mg/kg administered via oral gavage after 0.5 to 24 hrs by LC-MS/MS analysis; type: ADME, organism-based; conditions: in vivo, read-out: beta t1/2 (converted); method in brief: as §4
[14] = AUC(0 to t) in pre-cannulated Sprague-Dawley rat at 2 mg/kg, iv after […] to 8 hrs by LC-MS/MS analysis; type: ADME, organism-based; design: time upper 8 hr, dose 2 mg/kg, route intravenous; conditions: in vivo; method in brief: as §5
[15] = tested on: PC-3; test: Antitumor activity against human PC3 cells xenografted in athymic NCr-nu/nu mouse assessed as tumor growth inhibition at 3 mg/kg, qd administered via oral gavage measured every 2 to 3 days; type: functional, organism-based; method in brief: as §1
[16] = Drug uptake in pre-cannulated Sprague-Dawley rat lung at 10 mg/kg administered via oral gavage after 24 hrs by LC-MS/MS analysis; type: ADME, organism-based; conditions: read-out: Drug uptake; method in brief: as §3
[17] = tested on: LNCaP; test: Cytotoxicity against human LNCAP cells assessed as reduction in cell viability after 24 hrs by WST-1 assay; type: functional, cell-based; method in brief: as §2
[18] = Drug uptake in pre-cannulated Sprague-Dawley rat kidney at 10 mg/kg administered via oral gavage after 24 hrs by LC-MS/MS analysis; type: ADME, organism-based; conditions: read-out: Drug uptake; method in brief: as §3
[19] = Drug uptake in tumor of human PC3 cells xenografted in athymic NCr-nu/nu mouse at 10 mg/kg, qd administered via oral gavage measured 24 hrs post last dose by LC-MS/MS analysis; type: ADME, organism-based, Neoplasm, PC-3; conditions: read-out: Drug uptake; method in brief: as §6
[20] = Drug uptake in pre-cannulated Sprague-Dawley rat brain at 10 mg/kg administered via oral gavage after 24 hrs by LC-MS/MS analysis; type: ADME, organism-based; conditions: read-out: Drug uptake; method in brief: as §3
[21] = tested on: Plasma; test: Drug uptake in pre-cannulated Sprague-Dawley rat plasma at 10 mg/kg administered via oral gavage after 1 hr by LC-MS/MS analysis; type: ADME, organism-based; conditions: in vivo; method in brief: as §4
[22] = Drug uptake in pre-cannulated Sprague-Dawley rat liver at 10 mg/kg administered via oral gavage after 24 hrs by LC-MS/MS analysis; type: ADME, organism-based; conditions: read-out: Drug uptake; method in brief: as §3
[23] = tested on: Mus musculus; test: Toxicity in athymic NCr-nu/nu mouse xenografted with human PC3 cells assessed as change in body weight at 10 mg/kg administered via oral gavage measured every 2 to 3 days; type: organism-based, PC-3; conditions: in vivo; method in brief: as §1
[24] = Cmax in pre-cannulated Sprague-Dawley rat at 2 mg/kg, iv after […] to 8 hrs by LC-MS/MS analysis; type: ADME, organism-based; design: dose 2 mg/kg, route intravenous; conditions: in vivo; method in brief: as §5
[25] = AUC(0 to t) in pre-cannulated Sprague-Dawley rat at 10 mg/kg administered via oral gavage after 0.5 to 24 hrs by LC-MS/MS analysis; type: ADME, organism-based; design: time upper 24 hr, time lower 0.5 hr, dose 10 mg/kg, route oral; conditions: in vivo; method in brief: as §4
[26] = Terminal half-life in pre-cannulated Sprague-Dawley rat at 2 mg/kg, iv after […] to 8 hrs by LC-MS/MS analysis; type: ADME, organism-based; conditions: in vivo, read-out: beta t1/2 (converted); method in brief: as §5
[27] = Drug uptake in pre-cannulated Sprague-Dawley rat prostate gland at 10 mg/kg administered via oral gavage after 24 hrs by LC-MS/MS analysis; type: ADME, organism-based; conditions: read-out: Drug uptake; method in brief: as §3
[28] = tested on: Plasma; test: Drug uptake in pre-cannulated Sprague-Dawley rat plasma at 10 mg/kg administered via oral gavage after 2 hrs by LC-MS/MS analysis; type: ADME, organism-based; conditions: in vivo; method in brief: as §4
[29] = Drug uptake in tumor of human PC3 cells xenografted in athymic NCr-nu/nu mouse at 30 mg/kg, qd administered via oral gavage measured 24 hrs post last dose by LC-MS/MS analysis; type: ADME, organism-based, Neoplasm, PC-3; conditions: read-out: Drug uptake; method in brief: as §6
[30] = tested on: Mus musculus; test: Toxicity in athymic NCr-nu/nu mouse xenografted with human PC3 cells assessed as change in body weight at 30 mg/kg administered via oral gavage measured every 2 to 3 days; type: organism-based, PC-3; conditions: in vivo; method in brief: as §1

Compound | TGI [2] | IC50 [3] | IC90 [3] | concentration at 24 h [4] | Cmax [5] | Tmax [6] | clearance [7] | bioavailability [9] | Tmax [10] | logD at 100 µM [11] | half-life [13] | AUC(0-t) [14] | concentration at 24 h [16] | IC50 [17] | IC90 [17] | concentration at 24 h [18] | concentration at 24 h [19] | concentration at 24 h [20] | concentration at 24 h [22] | Activity [23] | other results
OC(F)(F)CF | – | – | – | – | – | – | – | – | – | – | – | – | – | – | – | – | – | – | – | – | logP [1]: 0.36
CCCCCCCCCCCCC[C@H](O)C[C@H](O)[C@H](C)N [ENIGMOL] | Active | 12.1 µM | 14 µM | 0.041 µM | 0.0846 µM | 8 h | 76.2 mL/min/kg | 11% | 4.8 min | 3.5 | 8.3 h | 1.45 µM·h | 5.34 µM | 11.7 µM | 19.6 µM | 1.35 µM | 1.6 µM | 3.25 µM | 1.06 µM | Non-toxic | concentration at 24 h [8]: 1.05 µM; Activity [12]: Non-toxic; TGI [15]: inactive; Drug uptake [21]: Not Active; Cmax [24]: 2.45 µM; AUC(0-t) [25]: 0.832 µM·h; half-life [26]: 4 h; concentration at 24 h [27]: 0.766 µM
CCCCCCCCCCCCC(F)(F)[C@H](O)C[C@H](O)[C@H](C)N | Active | 11.7 µM | 15.3 µM | 0.936 µM | 0.119 µM | 8 h | 34 mL/min/kg | 10% | 4.8 min | 1.73 | 9.9 h | 2.91 µM·h | 44.5 µM | 13.4 µM | 16.7 µM | 14.8 µM | 23.6 µM | 16.1 µM | 9.29 µM | Non-toxic | Drug uptake [28]: Not Active; concentration at 24 h [29]: 62 µM; Cmax [24]: 4.4 µM; Activity [30]: Non-toxic; AUC(0-t) [25]: 1.47 µM·h; half-life [26]: 5.7 h; concentration at 24 h [27]: 6.94 µM
CCCCCC(O)C(F)(F)F (stereo not given) | – | – | – | – | – | – | – | – | – | – | – | – | – | – | – | – | – | – | – | – | logP [1]: 1.14
C[C@H](N)[C@@H](O)C[C@@H](O)CCCCCCCCCCCCC(F)(F)F | inactive | 21.4 µM | 24.4 µM | 0.153 µM | 0.193 µM | 12 h | 136 mL/min/kg | 68% | 4.8 min | 3.24 | 5.5 h | 0.688 µM·h | 18.7 µM | 11.3 µM | 19.2 µM | 4.74 µM | 25.3 µM | 6.01 µM | 1.94 µM | 11.6% | concentration at 24 h [8]: 3.23 µM; Activity [12]: Non-toxic; TGI [15]: inactive; Drug uptake [21]: Not Active; Cmax [24]: 1.68 µM; AUC(0-t) [25]: 2.34 µM·h; half-life [26]: 1.3 h; concentration at 24 h [27]: 3.46 µM
